From ChEMBL document CHEMBL2384953, “Design and synthesis of L- and D-phenylalanine derived rhodanines with novel C5-arylidenes as inhibitors of HCV NS5B polymerase” (Bioorg Med Chem, 2013)

How the values were obtained:
[1] = tested on: Hepatitis C virus; experiment: Inhibition of HCV genotype 1b recombinant NS5B Cdelta21 polymerase assessed as inhibition of radioactive UMP incorporation into nascent RNA using […] template-primer after 1hr by liquid scintillation counting analysis; set-up: species or system Hepatitis C virus subtype 1b
Procedure, shortened: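 Recombinant HCV NS5BCΔ21 (genotype 1b), homopolymeric poly rA/U12 template-primer. Read-out is radioactive UMP incorporated into nascent RNA. Dose-response at 8-10 compound concentrations, in duplicate, two independent experiments. IC50 interpolated from nonlinear regression fits; mean ± SD.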

[2] = tested on: Hepacivirus hominis; experiment: Selectivity ratio of IC50 for HCV NS5B polymerase M423T mutant to IC50 for wild type HCV NS5B polymerase
Procedure, shortened: (§1)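 Recombinant HCV NS5BCΔ21 (genotype 1b), wild type and the P495L, M423T and M414T mutants, each assayed for incorporation of radioactive UMP into nascent RNA on homopolymeric poly rA/U12 template-primer. IC50s came from nonlinear regression of dose-response curves (8-10 compound concentrations, duplicate, at least two independent experiments, mean ± SD). The ratio is mutant IC50 over wild-type IC50.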

[3] = tested on: Hepacivirus hominis; experiment: Selectivity ratio of IC50 for HCV NS5B polymerase M414T mutant to IC50 for wild type HCV NS5B polymerase; procedure, shortened: as §1
[4] = molecular target: RNA-directed RNA polymerase (Hepacivirus hominis, UniProt O39930, M423T); experiment: Inhibition of HCV NS5B polymerase M423T mutant assessed as inhibition of radioactive UMP incorporation into nascent RNA using […] template-primer after 1hr by liquid scintillation counting analysis
Procedure, shortened: (§2)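 Mutant counterscreen with recombinant NS5BCΔ21 mutants: P495L (probe for TP-I site), M423T (TP-II), M414T (PP-I). Radioactive UMP incorporation into nascent RNA on poly rA/U12 template-primer, run as for wild-type. IC50 from dose-response curves by nonlinear regression; mean ± SD of at least two independent experiments in duplicate.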

[5] = tested on: Hepacivirus hominis; experiment: Selectivity ratio of IC50 for HCV NS5B polymerase P495L mutant to IC50 for wild type HCV NS5B polymerase; procedure, shortened: as §1
[6] = molecular target: RNA-directed RNA polymerase (Hepacivirus hominis, UniProt O39930, M414T); experiment: Inhibition of HCV NS5B polymerase M414T mutant assessed as inhibition of radioactive UMP incorporation into nascent RNA using […] template-primer after 1hr by liquid scintillation counting analysis; procedure, shortened: as §2
[7] = molecular target: RNA-directed RNA polymerase (Hepacivirus hominis, UniProt O39930, P495L); experiment: Inhibition of HCV NS5B polymerase P495L mutant assessed as inhibition of radioactive UMP incorporation into nascent RNA using […] template-primer after 1hr by liquid scintillation counting analysis; procedure, shortened: as §2
[8] = tested on: Hepatitis C virus; experiment: Antiviral activity against hepatitis C virus infected in human hepatoma cells assessed as inhibition of HCV replication at 100 uM; format: functional, Hepacivirus hominis
[9] = Cytotoxicity against human hepatoma cells; format: cell-based

RNA-directed RNA polymerase (Hepacivirus hominis, UniProt O39930, M423T), sequence (O39930 entry or part of it M423T): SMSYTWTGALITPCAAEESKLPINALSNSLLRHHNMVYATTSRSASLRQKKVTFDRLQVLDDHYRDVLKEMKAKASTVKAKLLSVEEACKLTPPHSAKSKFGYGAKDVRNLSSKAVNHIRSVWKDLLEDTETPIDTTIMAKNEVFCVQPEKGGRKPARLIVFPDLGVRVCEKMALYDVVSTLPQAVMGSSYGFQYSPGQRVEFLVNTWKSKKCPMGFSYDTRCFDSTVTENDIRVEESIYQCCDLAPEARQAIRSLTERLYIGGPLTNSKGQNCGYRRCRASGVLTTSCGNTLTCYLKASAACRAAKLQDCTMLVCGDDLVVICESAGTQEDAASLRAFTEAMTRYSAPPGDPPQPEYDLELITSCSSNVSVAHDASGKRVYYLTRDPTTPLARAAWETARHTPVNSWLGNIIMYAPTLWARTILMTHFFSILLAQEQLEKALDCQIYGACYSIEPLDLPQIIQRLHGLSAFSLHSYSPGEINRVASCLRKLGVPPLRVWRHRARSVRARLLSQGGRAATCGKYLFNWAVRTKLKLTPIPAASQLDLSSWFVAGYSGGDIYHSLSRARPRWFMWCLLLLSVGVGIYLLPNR
RNA-directed RNA polymerase (Hepacivirus hominis, UniProt O39930, P495L), sequence (O39930 entry or part of it P495L): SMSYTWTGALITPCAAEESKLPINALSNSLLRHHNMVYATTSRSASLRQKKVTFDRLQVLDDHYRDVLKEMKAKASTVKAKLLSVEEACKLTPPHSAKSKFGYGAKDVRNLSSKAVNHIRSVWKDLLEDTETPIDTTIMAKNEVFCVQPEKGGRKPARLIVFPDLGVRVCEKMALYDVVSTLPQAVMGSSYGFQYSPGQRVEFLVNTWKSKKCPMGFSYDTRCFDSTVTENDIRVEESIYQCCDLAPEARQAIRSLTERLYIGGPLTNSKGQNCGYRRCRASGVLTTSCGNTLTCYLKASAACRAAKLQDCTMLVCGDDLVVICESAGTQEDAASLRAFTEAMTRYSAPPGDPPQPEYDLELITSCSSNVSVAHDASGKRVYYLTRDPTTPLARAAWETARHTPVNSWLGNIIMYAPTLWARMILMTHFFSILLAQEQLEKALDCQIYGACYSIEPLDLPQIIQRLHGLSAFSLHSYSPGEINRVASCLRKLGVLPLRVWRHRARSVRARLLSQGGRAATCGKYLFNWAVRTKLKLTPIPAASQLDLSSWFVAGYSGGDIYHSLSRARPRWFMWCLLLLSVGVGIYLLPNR
RNA-directed RNA polymerase (Hepacivirus hominis, UniProt O39930, M414T), sequence (O39930 entry or part of it M414T): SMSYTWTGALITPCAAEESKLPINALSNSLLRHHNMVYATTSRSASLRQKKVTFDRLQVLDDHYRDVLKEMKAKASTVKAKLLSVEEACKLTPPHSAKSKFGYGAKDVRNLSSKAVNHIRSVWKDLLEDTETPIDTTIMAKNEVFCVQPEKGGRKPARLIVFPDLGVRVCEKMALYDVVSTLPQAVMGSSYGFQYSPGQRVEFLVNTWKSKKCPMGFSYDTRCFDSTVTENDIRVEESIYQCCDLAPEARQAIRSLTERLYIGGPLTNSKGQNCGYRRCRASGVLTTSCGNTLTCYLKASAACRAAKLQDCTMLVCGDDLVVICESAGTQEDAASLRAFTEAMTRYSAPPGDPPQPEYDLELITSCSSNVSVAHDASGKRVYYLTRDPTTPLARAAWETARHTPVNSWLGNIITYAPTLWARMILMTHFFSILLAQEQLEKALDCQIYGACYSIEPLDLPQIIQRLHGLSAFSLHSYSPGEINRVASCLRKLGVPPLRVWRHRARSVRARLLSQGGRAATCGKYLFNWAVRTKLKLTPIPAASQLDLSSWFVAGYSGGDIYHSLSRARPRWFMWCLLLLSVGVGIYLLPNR

Compound	IC50 [1]	other results
O=C(O)[C@H](Cc1ccccc1)N1C(=O)/C(=C/c2cccc(Br)c2)SC1=S	7.4 µM	–
O=C(O)[C@H](Cc1ccccc1)N1C(=O)/C(=C/c2ccc(F)cc2)SC1=S	27.7 µM	–
O=C(O)[C@H](Cc1ccccc1)N1C(=O)/C(=C/c2ccc(Cl)cc2)SC1=S	22.3 µM	–
O=C(O)[C@H](Cc1ccccc1)N1C(=O)/C(=C/c2cccc(OC/C=C\c3ccccc3)c2)SC1=S	6.4 µM	–
O=C(O)[C@H](Cc1ccccc1)N1C(=O)/C(=C/c2ccccc2Oc2ccccc2)SC1=S	13.3 µM	–
O=C(O)[C@@H](Cc1ccccc1)N1C(=O)/C(=C/c2cccc(Oc3ccccc3)c2)SC1=S	19.3 µM	–
O=C(O)[C@H](Cc1ccccc1)N1C(=O)/C(=C/c2cccc(Oc3ccc(Cl)cc3)c2)SC1=S	3.4 µM	Ratio IC50 [2]: < 1.5; Ratio IC50 [3]: 16; IC50 [4]: 4.2 µM; Ratio IC50 [5]: < 1.5; IC50 [6]: 55.7 µM; IC50 [7]: 3.6 µM
O=C(O)[C@H](Cc1ccccc1)N1C(=O)/C(=C/c2cccc(Oc3ccccc3)c2)SC1=S	6.7 µM	–
O=C(c1ccccc1)c1cccc(/C=C2\SC(=S)N([C@@H](Cc3ccccc3)C(=O)O)C2=O)c1	11.1 µM	–
COc1ccc(Oc2cccc(/C=C3\SC(=S)N([C@@H](Cc4ccccc4)C(=O)O)C3=O)c2)cc1	8.3 µM	–
O=C(O)[C@@H](Cc1ccccc1)N1C(=O)/C(=C/c2cccc(Oc3ccc(Cl)cc3)c2)SC1=S	5.1 µM	–
O=C(O)[C@H](Cc1ccccc1)N1C(=O)/C(=C/c2cccc(Oc3ccc(Cl)c(Cl)c3)c2)SC1=S	2.6 µM	Ratio IC50 [2]: < 1.5; Ratio IC50 [3]: 16; IC50 [4]: 3 µM; Ratio IC50 [5]: < 1.5; IC50 [6]: 47.8 µM; IC50 [7]: 2.8 µM
O=C(O)[C@@H](Cc1ccccc1)N1C(=O)/C(=C/c2cccc(Oc3cccc(Cl)c3)c2)SC1=S	4.1 µM	–
O=C(O)[C@H](Cc1ccccc1)N1C(=O)/C(=C/c2cccc(Cl)c2)SC1=S	26.6 µM	–
N#Cc1cccc(/C=C2\SC(=S)N([C@@H](Cc3ccccc3)C(=O)O)C2=O)c1	30.7 µM	–
O=C(O)[C@H](Cc1ccccc1)N1C(=O)/C(=C/c2cccc(Oc3ccc(F)cc3)c2)SC1=S	12.5 µM	–
O=C(O)[C@H](Cc1ccccc1)N1C(=O)/C(=C/c2cccc(OCc3ccccc3)c2)SC1=S	21.8 µM	–
O=C(O)[C@@H](Cc1ccccc1)N1C(=O)/C(=C/c2cccc(Oc3ccc(F)cc3)c2)SC1=S	10.3 µM	–
O=C(O)[C@H](Cc1ccccc1)N1C(=O)/C(=C/c2cccc(Oc3cccc(Cl)c3)c2)SC1=S	4.1 µM	–
O=C(O)[C@H](Cc1ccccc1)N1C(=O)/C(=C/c2ccc(Oc3ccccc3)cc2)SC1=S	50.7 µM	–
O=C(O)[C@@H](Cc1ccccc1)N1C(=O)/C(=C/c2cccc(Oc3ccc(Cl)c(Cl)c3)c2)SC1=S	5.4 µM	–
O=C(O)[C@H](Cc1ccccc1)N1C(=O)/C(=C/c2cccc(-c3ccccc3)c2)SC1=S	16.6 µM	–
O=C(O)[C@H](Cc1ccccc1)N1C(=O)/C(=C/c2cccc(Oc3cccc(F)c3)c2)SC1=S	8.2 µM	–
O=C(O)[C@H](Cc1ccccc1)N1C(=O)/C(=C/c2cc(F)cc(F)c2)SC1=S	26 µM	–
O=C(O)[C@H](Cc1ccccc1)N1C(=O)/C(=C/c2ccc(F)c(F)c2)SC1=S	16.3 µM	–
O=C(O)[C@H](Cc1ccccc1)N1C(=O)/C(=C/c2ccc(Br)cc2)SC1=S	11.7 µM	–
O=C(O)[C@H](Cc1ccccc1)N1C(=O)/C(=C/c2cccc(Cc3ccccc3)c2)SC1=S	4.8 µM	inhibition at 100 µM [8]: 30%; Activity [9]: Non-toxic
O=C(O)[C@H](Cc1ccccc1)N1C(=O)/C(=C/c2ccc(Cl)c(Cl)c2)SC1=S	19.4 µM	–
